In article PMC5059843 (Molecular pharmaceutics, 2016):
Where “and” joins values, the source holds several entries; their conditions need not be identical. Identical values can stand only once. Like-named read-outs stand apart in the source and are kept apart here.

Columns and labels:
CYP3A4 [1] = biological target: T1, CYP3A4 (Homo sapiens, UniProt P08684); format: biochemical
CYP3A4 [2] = biological target: T1, CYP3A4; assay: Stopped-flow binding kinetics of ligand to purified CYP3A4; settings: for k2: dissociation rate from KS=k2/k1
[3] = Rat pharmacokinetics of PPT alone; format: in vivo
rat CYP3A = format: biochemical
CYP3A4 [4] = biological target: T1, CYP3A4; assay: Spectral MIC formation in CYP3A4 baculosomes, SVD and kinetic modeling; format: biochemical
[5] = Rat plasma equilibrium dialysis; format: in vitro ADME; settings: pH 7.4
Outline: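 Rat plasma spiked with test compound to a final 2 μM. Dialysed in a 96-well equilibrium dialyser, plasma on one side and blank phosphate buffer (pH 7.4) on the other. Incubated 20 h at 37 °C under 5% CO2. The unbound fraction was determined from the two sides.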

CYP3A4 [6] = biological target: T1, CYP3A4; assay: In vitro TDI assay in pooled HLM; format: biochemical
[7] = 3A4 baculosomes, Figure 3 scheme
[8] = baculosomes, end of kinetic experiment (~30 min), 100 μM PPT

T1 sequence (P08684 whole entry): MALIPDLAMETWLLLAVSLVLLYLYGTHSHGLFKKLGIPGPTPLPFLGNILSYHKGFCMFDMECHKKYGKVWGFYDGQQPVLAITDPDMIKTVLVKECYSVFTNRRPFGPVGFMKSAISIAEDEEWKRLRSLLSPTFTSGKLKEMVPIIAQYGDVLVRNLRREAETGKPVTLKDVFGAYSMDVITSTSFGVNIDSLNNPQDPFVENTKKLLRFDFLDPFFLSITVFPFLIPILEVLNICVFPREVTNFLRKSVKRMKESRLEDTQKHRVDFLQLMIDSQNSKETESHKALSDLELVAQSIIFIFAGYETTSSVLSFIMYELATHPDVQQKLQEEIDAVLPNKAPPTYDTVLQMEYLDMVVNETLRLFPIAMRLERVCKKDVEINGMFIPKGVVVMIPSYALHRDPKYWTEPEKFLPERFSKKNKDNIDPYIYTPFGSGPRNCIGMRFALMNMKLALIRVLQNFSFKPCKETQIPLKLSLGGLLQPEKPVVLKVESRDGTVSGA

COc1cc([C@@H]2c3cc4c(cc3[C@H](O)[C@H]3COC(=O)[C@H]23)OCO4)cc(OC)c1OC [PPT, Podophyllotoxin]
k4 (carbene release, enzyme regeneration) (CYP3A4 [1]; HLM, Figure 3 scheme): 0.0195 ± 0.000 min⁻¹ | k6 (P420 formation from EI) (CYP3A4 [1]; HLM, Figure 3 scheme): 0.0506 ± 0.0401 min⁻¹ | k7 (P420 degradation) (CYP3A4 [1]; HLM, Figure 3 scheme): 0 min⁻¹ | k3 (Fe3+:carbene formation) (CYP3A4 [1]; HLM, Figure 3 scheme, listed as carries footnote b: fixed value): 1.134 ± 0.156 min⁻¹ | fraction of cytochrome P450 in the Fe2+:carbene form (CYP3A4 [1]; HLM, end of the experiments): 17.2 ± 2.2% | fraction of cytochrome P450 in the P420 form (CYP3A4 [1]; HLM, end of the experiments): 24.0 ± 2.1% | fraction of cytochrome P450 in the free form (CYP3A4 [1]; HLM, end of the experiments): 40.7 ± 7.3% | net rate constant for Fe2+:carbene formation (enzyme inactivation) (CYP3A4 [1]; spectral MIC formation experiments in HLM): 0.020 min⁻¹ | k2 (CYP3A4 [2]; used for 3A4 baculosomes model): 10600 min⁻¹ | k2 (CYP3A4 [2]; used for HLM model): 10600 min⁻¹ | experimentally determined on-rate (k1) used in the TDI model (CYP3A4 [2]; fixed in the TDI model fitting): 270 µM/s | k1 (CYP3A4 [2]; from binding kinetic experiment, used for HLM model): 1080 min⁻¹ | mean Cmax,unbound ([3]; PPT alone, 2-compartmental model): 0.17 µM | Cmax ([3]; male, Sprague-Dawley, plasma): 3.94 µM | half-life ([3]; male, Sprague-Dawley, plasma): 37 min | k6/KI2 (rat CYP3A): 6.1e+07 ± 1.68e+07 M⁻¹ s⁻¹ | k7 (rat CYP3A): 0.12 ± 0.02 min⁻¹ and 0.11 ± 0.02 min⁻¹ | k3 (Fe3+:carbene formation) (CYP3A4 [4]; 3A4 baculosomes, 100 μM PPT, Figure 3 scheme, footnote b: fixed value): 1.8 min⁻¹ | k4 (carbene release, enzyme regeneration) (CYP3A4 [4]; [7]): 0.0780 ± 0.0186 min⁻¹ | k5 (reduction to Fe2+:carbene) (CYP3A4 [4]; [7]): 0.0804 ± 0.0228 min⁻¹ | k6 (P420 formation from EI) (CYP3A4 [4]; [7]): 0.1224 ± 0.0252 min⁻¹ | k7 (P420 degradation) (CYP3A4 [4]; [7]): 0.0636 ± 0.0048 min⁻¹ | fraction of total P450 as free P450 (CYP3A4 [4]; [8]): 15.0 ± 0.8% | fraction of total P450 in the inactivated form (Fe2+:carbene) (CYP3A4 [4]; [8]): 52.0 ± 5.8% | enzyme regeneration through carbene release, baculosomes versus HLM (CYP3A4 [4]; faster in baculosomes than in HLM): about 3 fold | fraction unbound at 20 h, 2 μM [5]: 0.044 ± 0.006 | k3 (CYP3A4 [6]; Q model): 95.3 ± 1.7 min⁻¹ | k5 (CYP3A4 [6]; Q model): 3.89e+07 ± 1.63e+07 M⁻¹ s⁻¹ | k7 (CYP3A4 [6]; Q model): 0.23 ± 0.07 min⁻¹ | k8 (CYP3A4 [6]; Q model): 0.081 ± 0.012 min⁻¹ | k10 (CYP3A4 [6]; Q model): 0.011 ± 0.001 min⁻¹ | α (CYP3A4 [6]; Q model): 0.21 ± 0.08 | k5 (CYP3A4 [6]; QI model): 5.618e+07 ± 2.612e+07 M⁻¹ s⁻¹ | k8 (CYP3A4 [6]; QI model): 0.15 ± 0.04 min⁻¹ | k9 (CYP3A4 [6]; QI model): 0.011 ± 0.001 min⁻¹ | k10 (CYP3A4 [6]; QI model): 0.017 ± 006 min⁻¹ | α (CYP3A4 [6]; QI model): 0.16 ± 0.07 | k3 (CYP3A4 [6]; QI model (ESI-QI scheme, Figure 5a)): 94.9 ± 1.6 min⁻¹ | k7 (CYP3A4 [6]; QI model, Fe3+:carbene formation): 0.50 ± 0.23 min⁻¹
